PRMT1 inh: inhibitors of human PRMT1; Q99873; recombinant PRMT1, activity-based probe fluorescence polarization; inhibition, % at 2.79 µM; actives 1.3% (n = 370,000); AID 652257;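 active = inhibition above about 21% made by adding two undisclosed values, limit read from the data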
Target sequence (Q99873 whole entry, looked up): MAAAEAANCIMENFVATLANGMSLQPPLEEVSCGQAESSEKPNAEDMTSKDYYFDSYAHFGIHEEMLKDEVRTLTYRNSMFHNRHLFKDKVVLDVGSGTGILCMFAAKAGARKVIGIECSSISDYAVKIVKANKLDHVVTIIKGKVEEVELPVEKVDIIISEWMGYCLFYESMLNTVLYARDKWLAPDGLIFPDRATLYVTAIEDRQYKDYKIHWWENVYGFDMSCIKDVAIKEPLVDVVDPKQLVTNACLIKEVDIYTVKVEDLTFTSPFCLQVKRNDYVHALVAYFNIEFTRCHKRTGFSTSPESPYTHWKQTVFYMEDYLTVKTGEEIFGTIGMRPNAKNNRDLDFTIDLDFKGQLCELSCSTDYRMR
ABHD4 inh: ABHD4 (mouse) inhibition, primary FP screen | Q8VD66 | purified mABHD4, FP-Rh probe fluorescence polarization | inhibition, % at 8.92 µM | actives 0.54% (n = 370,000);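 active = inhibition exceeding the mean over every tested compound plus 3 SD, cut at about 30% in these data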;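 also: 0% = plate median of compound wells and 100% = S159A mutant with DMSO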
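system = mouse ABHD4 enzyme, wild type | medium = HEPES pH 7.0, NaCl, Pluronic buffer | also added = FP-Rh probe | incubation = Enzyme–compound pre-incubation 45 min, then probe 60 min, both 25 °C | technique = fluorescence polarization, excitation 525 nm, emission 598 nm, BODIPY TMR filters | controls = S159A mutant high control, sample median low control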
TCR-CD3 inh: human TCR-CD3 binding inhibition. actives 0.37% (n = 360,000). AID 651800. inhibition, % at 9.4 µM. TAMRA-labeled TCR probe fluorescence, biochemical; in the data active = inhibition above about 19%;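 also: recombinant mutant TCR 2C K166C tagged with TAMRA read by polarization; 0% = receptor in buffer alone and 100% = receptor with positive control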
SIAE inh: blocks human sialic acid acetylesterase | actives 0.69% (n = 370,000) | inhibition, % at 9.66 µM | Q9HAT2 | SIAE FP-Rh probe binding, fluorescence polarization;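 active = inhibition above a cutoff: mean of compounds within the control limits plus 3 SD of those, cut at about 17% in these data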;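 also: 0% = plate median of compound wells and 100% = probe without SIAE protein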
HTRA1 inh: HTRA1 (human) protease inhibition. recombinant HTRA1, FP-rhodamine activity-based probe, fluorescence polarization. inhibition, % at 5.96 µM. actives 0.5% (n = 340,000). AID 504803; in the data active = inhibition above about 36%;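 also: 0% = enzyme with DMSO and 100% = wells lacking enzyme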
ATG4B inhibitor: ATG4B (human) cysteine protease inhibition. ATG4B cleavage of LC3-PLA2, NBD-HPC fluorescence, 1 h. actives 0.51% (n = 340,000). inhibition, % at 8.33 µM. Q9Y4P1; in the data active = inhibition above about 40%
ATG4B confirm: confirmation of human ATG4B inhibitors; inhibition, % at 8.33 µM; actives 92% (n = 320); ATG4B protease fluorescent substrate cleavage assay; AID 504757; shares compounds with ATG4B inhibitor; in the data active = inhibition above about 39%
PLA2 ctr: PLA2 (human) inhibition in ATG4B counter-screen. shares compounds with ATG4B inhibitor. purified PLA2, NBD-C6-HPC fluorescence, 45 min. inhibition, % at 8.33 µM. actives 66% (n = 1,600). AID 588402; in the data active = inhibition above about 50%
Target sequence (P04054 whole entry, looked up): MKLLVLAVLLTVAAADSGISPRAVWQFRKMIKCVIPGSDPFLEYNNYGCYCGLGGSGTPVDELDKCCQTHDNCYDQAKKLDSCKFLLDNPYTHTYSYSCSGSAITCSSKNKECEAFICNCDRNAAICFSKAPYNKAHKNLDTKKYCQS
Numbers without * were called inactive. An excerpt weighted towards active compounds, which were near 2.9% of everything screened.

CCc1cc2c(=O)c(-c3nc4ccccc4n3C)c(C)oc2cc1OC(C)=O was read as PRMT1 inh -3, ABHD4 inh -6, TCR-CD3 inh 4, SIAE inh -3, HTRA1 inh 10 and ATG4B inhibitor 6.
Screening CCOc1ccccc1NC(=O)c1cc(C(=O)c2cc(Br)ccc2O)coc1=N returned PRMT1 inh -3, ABHD4 inh -42, TCR-CD3 inh 5, SIAE inh -32, HTRA1 inh -56, ATG4B inhibitor 56* and PLA2 ctr 57*.
Screening CC(=O)c1c(N2CCCC2)nc(=S)n(-c2ccccc2)c1C returned PRMT1 inh 14, ABHD4 inh 8, TCR-CD3 inh 3, SIAE inh -5, HTRA1 inh 4 and ATG4B inhibitor 9.
For Cc1ccc(-n2c(C)cc(C(=O)COC(=O)c3ccc[nH]c3=O)c2C)cc1C the results were PRMT1 inh -1, ABHD4 inh -26, TCR-CD3 inh 11, SIAE inh 4, HTRA1 inh -3, ATG4B inhibitor 45* and PLA2 ctr 6.
Screening CN(C)C(=S)Nc1cccc(-c2n[nH]c(=S)o2)c1 returned PRMT1 inh -1, ABHD4 inh 4, TCR-CD3 inh 2, SIAE inh 15, HTRA1 inh 3 and ATG4B inhibitor 8.
Screening CCN(Cc1ccccc1)C(=O)C1CCN(c2ncnc3c2nc2n3CCCCC2)CC1 returned PRMT1 inh -1, ABHD4 inh -9, TCR-CD3 inh -8, SIAE inh 0, HTRA1 inh 0, ATG4B inhibitor 45* and PLA2 ctr 53*.
For COC(=O)[C@]12C[C@H](CC(=O)NCc3ccc(OC)c(OC)c3)C(=O)N(Cc3ccccc3)C1=C[C@H](COCc1ccccc1)O[C@@H]2C the results were PRMT1 inh -1, ABHD4 inh -2 and SIAE inh 1.
COc1ccc(CNCC#Cc2ccccc2)cc1 was read as PRMT1 inh 2, ABHD4 inh 8 and SIAE inh 5.
Screening Cc1ccc(N2C(=O)CN(Cc3cccs3)C2=S)cc1C returned PRMT1 inh -3, ABHD4 inh -8, TCR-CD3 inh 1, SIAE inh -4, HTRA1 inh -8, ATG4B inhibitor 58* and PLA2 ctr 78*.
`C=CCN(CC#Cc1ccc(OC)cc1)CC=C` gave PRMT1 inh -2, ABHD4 inh 0 and SIAE inh 4.
Screening CC1CC(C)CN(C(=O)c2ccc3ccccc3c2)C1 (centres undefined) returned PRMT1 inh -3, ABHD4 inh -2, TCR-CD3 inh -6, SIAE inh -9, HTRA1 inh -7, ATG4B inhibitor 54* and PLA2 ctr 50*.
For Cc1cc(/C=N/NC(=O)C(O)(c2ccccc2)c2ccccc2)c(C)n1-c1cccc(C(=O)O)c1 the results were PRMT1 inh 5, ABHD4 inh 22, TCR-CD3 inh 8, SIAE inh 0, HTRA1 inh 3, ATG4B inhibitor 52* and PLA2 ctr 57*.
CC(C)(C)C(=O)CSc1nnc(SCc2cccc3ccccc23)s1 was read as PRMT1 inh -1, ABHD4 inh -2 and SIAE inh -3.
For COc1c(Cl)cc(Cl)cc1CNc1ccc(S(N)(=O)=O)cc1 the results were PRMT1 inh 2, ABHD4 inh -9, TCR-CD3 inh -8, SIAE inh 1, HTRA1 inh -6, ATG4B inhibitor 82* and PLA2 ctr 85*.
`O=C(O)Cc1sc(NC2CCCCC2)nc1-c1ccc(Cl)cc1` gave PRMT1 inh -8, ABHD4 inh -12, TCR-CD3 inh -14, SIAE inh -9, HTRA1 inh -26, ATG4B inhibitor 54*, ATG4B confirm 65* and PLA2 ctr 32.
`O=C(Nc1ccc(Cl)cc1)NC1CCCc2ccccc21` (centres undefined) gave PRMT1 inh -1, ABHD4 inh -3, TCR-CD3 inh 4, SIAE inh -6, HTRA1 inh -4, ATG4B inhibitor 68* and PLA2 ctr 66*.
`CC(C)(C)c1ccc(C(=O)Nc2cc(Cl)ccc2-c2nn[nH]n2)cc1` gave PRMT1 inh 7, ABHD4 inh -154 and SIAE inh -124.
O=C1NC(=Nc2ccccc2)S/C1=C\c1cccn1-c1ccccc1 was read as PRMT1 inh 0, ABHD4 inh -16, TCR-CD3 inh 1, SIAE inh -3, HTRA1 inh -15, ATG4B inhibitor 68* and PLA2 ctr 59*.
Screening O=C(Nc1c(C(=O)O)oc2ccc(Br)cc12)c1ccccc1 returned HTRA1 inh -58, ATG4B inhibitor 48* and PLA2 ctr 57*.
`CN(Cc1ccc(F)cc1)C(=O)c1cccc2c1C(=O)N(Cc1cccnc1)C2` gave PRMT1 inh 2, ABHD4 inh 2 and SIAE inh 5.
Screening O=C(Nc1nc2ccccc2s1)c1cnccn1 returned PRMT1 inh 1, ABHD4 inh -2, TCR-CD3 inh -6, SIAE inh -7, HTRA1 inh -1 and ATG4B inhibitor -2.
CCSc1nnc(NC(=O)CSc2nnc(Cc3cccn3C)n2CCc2ccccc2)s1 was read as PRMT1 inh 5, ABHD4 inh -2, TCR-CD3 inh -6, SIAE inh 1, HTRA1 inh -15, ATG4B inhibitor 58* and PLA2 ctr 52*.
Screening CCCCOc1ccc(-c2cc(C(=O)NNC(=S)NCC)c3ccccc3n2)cc1 returned HTRA1 inh -3, ATG4B inhibitor 47* and PLA2 ctr 58*.
Screening O=C(Nc1ccc(F)cc1)OCc1cn(Cc2ccc(F)c(F)c2)nn1 returned PRMT1 inh -3, ABHD4 inh -6 and SIAE inh -5.
Screening COC(=O)[C@@H]1C[C@@]2(c3ccccc3)c3ccccc3N(S(=O)(=O)c3ccccc3)[C@H]2N1C(=O)CNC1CCCCC1 returned PRMT1 inh 1, ABHD4 inh 11 and SIAE inh 4.

Assay outcomes (PubChem)
